Bioassay records deposited in PubChem by The Scripps Research Institute Molecular Screening Center.
MOR-DOR inv ag: inverse agonists of human mu-delta opioid receptor heterodimerization | P35372+P41143 | cell-based MOR-DOR heterodimer luminescence, inverse agonism | inhibition, % at 9.3 µM | actives 0.21% (n = 340,000); in the data active means inhibition above about 22%, passing the limit was not always enough;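 further: 0% = cells with DMSO and 100% = wells without cells with DMSO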
MOR-DOR ag: agonists of human mu-delta opioid receptor heterodimerization; P35372+P41143; cells, OPRM1-OPRD1 heterodimerization, luminescence; activation, % at 9.3 µM; actives 0.3% (n = 340,000);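 further: 0% = vehicle-treated cells and 100% = reference agonist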
MC4R ag barr: human MC4R agonism via beta-arrestin; U2OS MC4R beta-arrestin complementation, luminescence; percent of melanotan II response, DMSO zero; activation, % at 8.9 µM; actives 0.98% (n = 360,000); AID 540308;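 active means activation above a per-plate cutoff, the mean activation of sample wells on that plate plus 3 SD, cut at about 8% in these data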
Target sequence (P32245 whole entry, looked up): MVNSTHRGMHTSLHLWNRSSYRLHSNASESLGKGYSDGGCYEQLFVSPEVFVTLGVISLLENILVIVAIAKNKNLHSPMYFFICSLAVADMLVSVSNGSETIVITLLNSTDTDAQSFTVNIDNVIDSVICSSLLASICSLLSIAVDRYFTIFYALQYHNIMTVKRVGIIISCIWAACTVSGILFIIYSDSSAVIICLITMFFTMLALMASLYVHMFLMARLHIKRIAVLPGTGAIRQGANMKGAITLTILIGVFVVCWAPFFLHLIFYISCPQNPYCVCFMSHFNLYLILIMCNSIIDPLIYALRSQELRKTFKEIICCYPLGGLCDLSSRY
HTR5A ag: activates human HTR5A in OPRM1-OPRD1 agonist counter-screen | activation, % at 9.3 µM | HTR5A agonist assay, luminescence, cell-based | P47898 | actives 0.61% (n = 340,000); in the data active means activation mostly above about 9.5%, no sharp cut-off; inactive means mostly below about 7.6%;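 further: 0% = cells with vehicle only and 100% = reference agonist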
HTR5A inv ctr: HTR5A inverse agonism, opioid heterodimer counter-screen. AID 504634. inhibition, % at 9.3 µM. P47898. actives 0.083% (n = 340,000). HTR5A cell line, luminescence; in the data active means inhibition mostly above about 23%, no sharp cut-off; inactive means mostly below about 18%;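 further: 0% = cells with DMSO and 100% = no-cell wells with DMSO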
MC4R antagonist: human MC4R antagonism in cAMP assay | inhibition, % at 6.5 µM | actives 0.48% (n = 360,000) | P32245 | MC4R-expressing cells, MTII-stimulated cAMP, LANCE TR-FRET;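 active means inhibition above its plate's cutoff, the mean of tested wells on that plate plus 3 SD, cut at about 29% in these data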;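 further: 0% = Melanotan II alone and 100% = Melanotan II plus saturating MCL0020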
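Material: U2OS-MC4R stable cell line | Reagent: Melanotan II challenge after compound preincubation | Doses: One concentration, 6.5 µM nominal | Incubation: 30-min compound preincubation, 1-h Melanotan II challenge, 1-h detection, room temperature | Signal: TR-FRET cAMP assay | Replicates: One well per compound, no replicates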
OPRM1-D1 ag cf: confirmation of human OPRM1-OPRD1 heterodimerization agonists; activation, % at 9.3 µM; actives 45% (n = 830); shares compounds with MOR-DOR ag; cells, MOR-DOR heterodimerization, luminescence complementation;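 further: 0% = vehicle-treated cells and 100% = reference agonist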
HTR5A ag ctr2: activates human HTR5A in OPRM1-OPRD1 agonist counter-screen; shares compounds with MOR-DOR ag; HTR5A agonist counterscreen, cell luminescence; activation, % at 9.3 µM; actives 8% (n = 830); AID 504905; in the data active means activation above about 17%;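 further: 0% = vehicle-treated cells and 100% = reference agonist response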
* marks the source's active call; other numbers are inactive results; i = inactive; x = not tested or not shown. An excerpt weighted towards active compounds, which were near 2.4% of everything screened. Unless noted, no stated cut-off is given here; in the data, active means activation above about 18%; inactive means the rest.

SMILES	MOR-DOR inv ag	MOR-DOR ag	MC4R ag barr	HTR5A ag	HTR5A inv ctr	MC4R antagonist	OPRM1-D1 ag cf	HTR5A ag ctr2
COCCNC(=O)CSc1nc2cc(OC)c(OC)cc2c(=O)n1Cc1ccc(OC)cc1	5.2	-1.0	-1.1	5.2	-13.2	9.3	x	x
Cc1cc(/C=C2\SC(=Nc3ccccc3)NC2=O)c(C)n1-c1ccc(S(N)(=O)=O)cc1	i	120.4*	1.3	6.2	-17.7	-19.3	139.7*	-2.3
COc1ccccc1-c1coc2cc(OCC(=O)OCc3ccccc3)ccc2c1=O	11.7	-2.2	-2.7	-2.0	-6.8	23.7	x	x
CCOC(=O)C1(CCOc2ccccc2)CCN(Cc2ccc(OC)c(O)c2)CC1	-367.9	77.2*	0.3	-0.7	2.5	5.6	75.0*	2.6
Cc1ccc(NC(=S)N2CCC(c3nc4ccccc4s3)CC2)cc1C	-5.9	0.9	3.7	3.5	-9.3	5.2	x	x
CN(C)CCCN(C(=O)c1ccc(S(=O)(=O)N2CCc3ccccc32)cc1)c1nc2ccc(F)cc2s1	i	179.4*	-0.3	4.9	-42.5	9.6	-3.1	-7.2
Cc1ccc(-n2c(C)cc(C(=O)COc3c(CO)cc(F)cc3CO)c2C)cc1C	2.9	-0.5	0.1	-3.4	-17.5	-5.1	x	x
O=C1NCN(c2ccccc2)C12CCN(CCCC(c1ccc(F)cc1)c1ccc(F)cc1)CC2	-166.3	30.8*	7.4	6.2	-22.1	4.0	-0.3	5.1
O=C(Nc1ccccc1)Nc1cc(Cl)cc(Cl)c1	-58.1	10.2	1.2	-1.5	8.7	8.0	x	x
Cc1cc(C2(c3ccc(O)c(C)c3)C(=O)Nc3ccccc32)ccc1O	-91.9	19.9*	7.9	10.1	-16.4	9.5	-2.6	1.1
COCC1CCN(Cc2cn(-c3ccccc3F)nc2-c2cc(C)sc2C)CC1	-216.2	42.5*	0.1	-1.0	-11.8	4.7	54.9*	5.0
CC(=O)Nc1ccc(NC(=O)C(=O)NCC(c2ccco2)N2CCc3ccccc3C2)cc1 (stereo not drawn)	-134.5	20.7*	0.2	8.0	-13.6	0.5	22.5*	8.0
Cc1cccc2[nH]c3c(=O)n(CCN4CCNCC4)cnc3c12	11.8	-2.6	0.4	-4.3	-0.1	2.0	x	x
CCOC(=O)CN(C(=O)Cn1nnc(-c2ccc(OC)cc2)n1)C(C(=O)NC1CCCC1)c1ccc(F)cc1 (stereo not drawn)	13.6	-3.0	-1.4	6.7	-34.6	4.8	x	x
Cc1c(C)c2ccc(OCC(=O)NC3CCN(Cc4ccccc4)CC3)cc2oc1=O	19.3	-3.7	-2.7	-0.8	-9.1	2.5	x	x
COc1ccc(C)cc1NC(=O)c1cc(S(=O)(=O)N2CCCCC2)ccc1N1CCOCC1	4.0	-0.8	0.5	8.2	-29.9	9.1	x	x
CN(C)C(CNC(=S)Nc1ccc(F)cc1)c1cccnc1 (stereo not drawn)	i	111.8*	-1.9	1.8	9.2	1.8	-2.5	-3.3
COc1ccc(NC(=O)Nc2cc3oc4ccccc4c3cc2OC)cc1	15.7	-3.1	-0.4	1.5	1.6	6.2	x	x
Cc1nc(-c2ccccc2)[nH]c(=O)c1Oc1ccc(Cl)cc1Cl	-4.4	0.8	2.1	-5.0	5.5	10.1	x	x
COC(=O)C1=C(C)N(Cc2ccccc2)C(=NCc2cccc(C(F)(F)F)c2)N[C@H]1c1cccc(C(F)(F)F)c1	-246.2	45.0*	20.6*	1.0	-2.5	8.2	8.7	3.9
CCCN1C(=O)c2ccccc2NC1c1ccc(OC)c(CSc2ccccn2)c1 (stereo not drawn)	-117.7	22.2*	0.2	4.7	15.2	2.9	16.5	0.5
COC(=O)NCC(c1ccc2c(c1)OCO2)N1CCN(c2ccc(OC)cc2)CC1 (stereo not drawn)	-422.0	78.7*	0.0	3.6	-2.8	20.4	-0.1	-4.0
